Our source for the IC50 values is ChEMBL document CHEMBL1158754, “ent-Dioncophylleine A and related dehydrogenated naphthylisoquinoline alkaloids, the first Asian dioncophyllaceae-type alkaloids, from the "new"plant species Ancistrocladus benomensis” (J Nat Prod, 2005).

Experiment [1] has as its system Plasmodium falciparum. Nature of the experiment: Antiplasmodial activity against chloroquine and pyrimethamine-resistant Plasmodium falciparum K1 in erythrocytes by [3H]hypoxanthine uptake. It is filed as functional, organism-based.
The subject of experiment [2] is Trypanosoma cruzi. Nature of the experiment: Antitrypanosomal activity against Trypanosoma cruzi in rat L6 cells. Format: functional, organism-based.
The subject of experiment [3] is Trypanosoma brucei rhodesiense. Nature of the experiment: Antitrypanosomal activity against Trypanosoma brucei rhodesiense. Format: functional, organism-based.
In experiment [4] the test system is L6. Put plainly: Cytotoxicity against rat L6 cells. It is filed as cell-based. The gist of the method: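 Rat skeletal myoblast (L-6) line; cytotoxicity values reported in µg/mL.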

Converted amounts (≈) assume the structure as drawn.

A word on the IC50: it is the concentration that inhibits the measured activity by half.

In the case of `COc1cccc2c(-c3ccc4cc(C)nc(C)c4c3O)c(C)cc(OC)c12`, the IC50 in experiment [1] was found to be 3.9 mg/L (≈ 10.4 µM); in experiment [2], 54 mg/L (≈ 145 µM); in experiment [3] it was 5.6 mg/L (≈ 15 µM).
Regarding `O=C(Cn1ccnc1[N+](=O)[O-])NCc1ccccc1` [BENZNIDAZOLE], it took 0.55 mg/L (≈ 2.11 µM) to reach half-maximal inhibition in experiment [2] (IC50).
Turning to `COc1ccc(-c2ccc3cc(C)nc(C)c3c2O)c2cc(C)cc(OC)c12` [DIONCOPHYLLEINE D], the IC50 in experiment [1] turned out to be 0.5 mg/L (≈ 1.34 µM); in experiment [2] it was 24.3 mg/L (≈ 65.1 µM); in experiment [3], 4.7 mg/L (≈ 12.6 µM).
Consider `COc1cc(C)c(-c2ccc3cc(C)nc(C)c3c2O)c2cccc(O)c12` [ENT-DIONCOPHYLLEINE A], for which the IC50 came out at 3.1 mg/L (≈ 8.62 µM) in experiment [1], 21.8 mg/L (≈ 60.7 µM) in experiment [2], 1.4 mg/L (≈ 3.9 µM) in experiment [3] and 20.6 mg/L (≈ 57.3 µM) in experiment [4].
